Assay results of several laboratories.
Compare with care: the assays were run in different laboratories.
Effect on: cell growth or viability

SMILES | cell line | test | setting | measurement | result
N#CCCN(C(=O)CCl)c1ccc2c(c1)OCCN2CC(=O)N1CCC(C(=O)Nc2ccc(C(=O)NCCCCCCC(=O)NO)cc2)CC1 | U-87 MG | MTT |  | EC50 | > 50 µM
COc1ccc(NC(=O)NCc2cn(Cc3ccc(Br)cc3)nn2)cc1 | PC-9 | CCK-8 | 50 µM, 72 h | viability | 143%
C[C@H](Nc1ccc2c(c1)OCCn1cc(N3C(=O)OC[C@H]3C(F)F)nc1-2)C(N)=O | AGS | ATP luminescence | 5 days | EC50 | 0.158 µM
O=C(NCc1cn(Cc2cccc(Cl)c2)nn1)Nc1ccc(Cl)cc1 | PC-9 | CCK-8 | 20 µM, 72 h | viability | 90.9%
O=C(NN=Cc1ccc(O)cc1)c1nc2ccccc2s1 | HCT-116 | MTT | 100 µM, 48 h | cell death | 50%
Cc1ccccc1Cn1cc(-c2cccc(NC(=O)Nc3ccc(F)cc3)c2)nn1 | PC-9 | CCK-8 | 50 µM, 72 h | viability | 123%
COc1ccc2/c(=N/c3ccccc3NC(=O)[C@H](C)N)cc(-c3ccc4c(c3)OCCO4)oc2c1 | HCT-116 | CCK-8 | 1 µM | inhibition | 16.5%
CCCCCCCCCCCCCCCCCCOc1ccc(CC(=O)OCC[N+](CC)(CC)CC)cc1 | EKVX | SRB | 10 µM | inhibition | 12.5%
O=C(Nc1cccc(C(F)(F)F)c1)Nc1nc2cc(-c3ccc4ncn(CCN5CCOCC5)c(=O)c4c3)ccc2s1 | PC-9 | MTT | 72 h | IC50 | > 20 µM
O=C(NCc1cn(Cc2ccc(Br)cc2)nn1)Nc1ccc(Cl)cc1 | PC-9 | CCK-8 | 50 µM, 72 h | viability | 179%
O=C(Nc1ccc(Cl)cc1)Nc1cccc(-c2cn(Cc3cccc(Br)c3)nn2)c1 | PC-9 | CCK-8 | 50 µM, 72 h | viability | 92.9%
Cc1nc(NC(=O)N2CCC[C@H]2C(N)=O)sc1-c1ccnc(C(C)(C)C(F)(F)F)c1 | AGS | ATP luminescence | 5 days | EC50 | 3.01 µM
O=C(Nc1ccc(F)cc1)Nc1nc2cc(-c3ccc4ncn(CCN5CCOCC5)c(=O)c4c3)ccc2s1 | PC-9 | MTT | 72 h | IC50 | > 20 µM
NCC(=O)Nc1ccccc1/N=c1\cc(-c2ccc3c(c2)OCO3)oc2c([N+](=O)[O-])cccc12 | HCT-116 | CCK-8 | 1 µM | inhibition | 12.2%
O=C(Nc1ccc(-c2cn(Cc3ccc(Cl)cc3)nn2)cc1)Nc1ccccc1Br | PC-9 | CCK-8 | 20 µM, 72 h | viability | 98.3%
CCCCCCCCCCCCCCCCCCOc1ccccc1CC(=O)OCC[N+]1(C)CCOCC1 | EKVX | SRB | 10 µM | inhibition | 13.3%
COc1ccc(NC(=O)Nc2cccc(-c3cn(Cc4cccc(Cl)c4)nn3)c2)cc1 | PC-9 | CCK-8 | 20 µM, 72 h | viability | 143%
CCCCCCCCCCCCCCCCCCOc1cccc(CC(=O)OCC[N+]2(C)CCCC2)c1 | EKVX | SRB | 10 µM | inhibition | 1.14%
CS(=O)(=O)NCCC(=O)Nc1ccccc1/N=c1\cc(-c2ccc3nc(N)oc3c2)oc2ccccc12 | HCT-116 | CCK-8 | 1 µM | inhibition | 3.17%
O=C(NCc1cn(Cc2ccc(Br)cc2)nn1)Nc1ccccc1Br | PC-9 | CCK-8 | 50 µM, 72 h | viability | 163%
O=C(Nc1ccc(F)cc1)Nc1nc2cc(-c3ccc4ncn(Cc5ccccc5)c(=O)c4c3)ccc2s1 | PC-9 | MTT | 72 h | IC50 | 7.3 µM

SMILES | cell line | test | setting | measurement | result
CCCCCCCCCCCCCCCCCCOc1ccccc1CC(=O)OCC[N+]1(C)CCCC1 | EKVX | SRB | 10 µM | inhibition | 46.1%
Cc1nc(Nc2ncc(C(=O)Nc3c(C)cccc3Cl)s2)cc(N2CC[C@H](O)C2)n1 | Raji | ATP luminescence | 10 µM, 72 h | inhibition | -2%
NCC(=O)Nc1ccccc1/N=c1\cc(-c2ccc3c(c2)OCO3)oc2c(N)cccc12 | HCT-116 | CCK-8 | 1 µM | inhibition | 14.3%
CC(C)NC(=O)Nc1nc2cc(-c3ccc4ncn(Cc5ccccc5)c(=O)c4c3)ccc2s1 | PC-9 | MTT | 72 h | IC50 | > 20 µM
O=C(Nc1ccc(Cl)cc1)Nc1cccc(-c2cn(Cc3cccc(Cl)c3)nn2)c1 | PC-9 | CCK-8 | 20 µM, 72 h | viability | 102%
COc1ccc(NC(=O)Nc2cccc(-c3cn(Cc4ccccc4C)nn3)c2)cc1 | PC-9 | CCK-8 | 20 µM, 72 h | viability | 121%
CCCCCCCCCCCCCCCCCCOc1ccc(CC(=O)OCC[N+]2(C)CCCCC2)cc1 | EKVX | SRB | 10 µM | inhibition | 2.11%
COc1ccc2/c(=N/c3ccccc3NC(=O)N3CCOCC3)cc(-c3ccc4c(c3)OCCO4)oc2c1 | HCT-116 | CCK-8 | 1 µM | inhibition | 11.6%
CCCCCCCCCCCCCCCCCCOc1ccccc1CC(=O)OCC[N+](CC)(CC)CC | EKVX | SRB | 10 µM | inhibition | 56.6%
O=C(NCc1cn(Cc2ccc(Cl)cc2)nn1)Nc1ccc(Cl)cc1 | PC-9 | CCK-8 | 50 µM, 72 h | viability | 81.7%
COc1ccc(NC(=O)Nc2ccc(-c3cn(Cc4cccc(Cl)c4)nn3)cc2)cc1 | PC-9 | CCK-8 | 50 µM, 72 h | viability | 90.4%
O=C(Nc1ccc(-c2cn(Cc3ccc(Br)cc3)nn2)cc1)Nc1ccccc1Br | PC-9 | CCK-8 | 50 µM, 72 h | viability | 106%
COCCC(=O)Nc1ccccc1/N=c1\cc(-c2ccc3nc(N)oc3c2)oc2ccccc12 | HCT-116 | CCK-8 | 1 µM | inhibition | 3.71%
O=C(Nc1ccc(Cl)cc1)Nc1nc2cc(-c3ccc4ncn(Cc5ccccc5)c(=O)c4c3)ccc2s1 | PC-9 | MTT | 72 h | IC50 | > 20 µM
COc1ccc(NC(=O)NCc2cn(Cc3ccccc3C)nn2)cc1 | PC-9 | CCK-8 | 50 µM, 72 h | viability | 109%
CCCCCCCCCCCCCCCCCCOc1cccc(CC(=O)OCC[N+](C)(C)C)c1 | EKVX | SRB | 10 µM | inhibition | 1.89%
CC(C)(C)[C@H](N)C(=O)Nc1ccccc1/N=c1\cc(-c2ccc3c(c2)OCO3)oc2ccccc12 | HCT-116 | CCK-8 | 1 µM | inhibition | 14.6%
COc1ccc(NC(=O)Nc2cccc(-c3cn(Cc4ccc(Br)cc4)nn3)c2)cc1 | PC-9 | CCK-8 | 50 µM, 72 h | viability | 90.3%
N[C@@H](CO)C(=O)Nc1ccccc1/N=c1\cc(-c2ccc3c(c2)OCO3)oc2ccccc12 | HCT-116 | CCK-8 | 1 µM | inhibition | 12.2%
O=C(Nc1ccc(Cl)cc1)Nc1ccc(-c2cn(Cc3cccc(Cl)c3)nn2)cc1 | PC-9 | CCK-8 | 50 µM, 72 h | viability | 76.4%
